OX1R antag-1: antagonists of human orexin 1 receptor; AID 434989; 0.43% of 330,000 active; O43613; inhibition, % at 5 µM; CHO/OX1R cells, Fluo-8 calcium fluorescence, orexin A;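 active = inhibition above its plate's threshold, mean inhibition of all tested compounds on the plate plus 3 SD, cut at about 37% in these data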;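 note: 0% = orexin A challenge wells and 100% = SB-334867-A antagonist wells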
CHO parental Ca: counter-screen for OX1R antagonists: effect in parental CHO cells | 0.63% of 330,000 active | inhibition, % at 5.6 µM | parental CHO-K1, ATP-induced calcium, Fluo-8 fluorescence | AID 463079;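 active = inhibition above that plate's mean sample inhibition plus 3 SD, cut at about 26% in these data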;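 note: 0% = ATP-challenged DMSO wells and 100% = DMSO wells without ATP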
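Assay system: untransfected parental CHO cell line. Also added: ATP agonist challenge. Dosing: one dose, 5.6 µM nominal. Measured by: Fluo-8 fluorescence. Read-out: % inhibition. Benchmarks: ATP wells versus no-ATP DMSO wells. Repeats: no replicates.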
OX1R antag-2: antagonists of human orexin 1 receptor (OX1R); inhibition, % at 6.6 µM; 1.8% of 330,000 active; OX1R-expressing cells, FRET antagonist read-out; AID 485270; O43613; in the data active = inhibition mostly above about 38%, no sharp cut-off; inactive = mostly below about 40%;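 note: 0% = agonist challenge alone and 100% = reference antagonist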
GPR7 antag: blocks human GPR7 receptor signaling; GPR7-expressing cells, fluorescence antagonist assay; inhibition, % at 4.4 µM; AID 1861; P48145; 1.1% of 290,000 active; in the data active = inhibition above about 16%, passing the limit was not always enough;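 note: cells stimulated with the agonist NPW; 0% = agonist with vehicle and 100% = vehicle without agonist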
Target sequence (P48145 whole entry, looked up): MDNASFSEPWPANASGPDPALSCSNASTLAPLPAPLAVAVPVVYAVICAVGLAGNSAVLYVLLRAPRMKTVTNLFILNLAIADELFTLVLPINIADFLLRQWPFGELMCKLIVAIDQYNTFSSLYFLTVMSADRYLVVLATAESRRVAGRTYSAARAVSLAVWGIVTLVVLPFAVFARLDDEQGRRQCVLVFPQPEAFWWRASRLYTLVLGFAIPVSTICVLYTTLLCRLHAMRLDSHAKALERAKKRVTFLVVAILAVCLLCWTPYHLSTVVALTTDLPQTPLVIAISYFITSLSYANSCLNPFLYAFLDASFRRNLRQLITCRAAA
TAAR1 antag: antagonists of human TAAR1; Q96RJ0; CHO RD-HGA16 TAAR1, Fluo-8 calcium fluorescence, antagonist; inhibition, % at 3 µM; 1.5% of 360,000 active;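 active = inhibition above a per-plate cutoff, the mean inhibition of test compounds on that plate plus 3 SD, cut at about 49% in these data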;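 note: 0% = DMSO plus EC80 beta-PEA response and 100% = DMSO alone without agonist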
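Test system: RD-HGA16 CHO cells with stable hTAAR1 and Gα16 / Probe or stimulus: EC80 β-phenethylamine stimulus / Times: seeding 17-24 h prior, 75-min 37 °C, 30-min RT dye loading / Detection: Fluo-8 calcium-sensitive fluorescence / Read-out basis: % inhibition scaled between DMSO and EC80 PEA controls / Repeats: singlicate, one well per test compound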
TAAR1 agonist: human TAAR1 agonism; AID 624467; CHO RD-HGA16 TAAR1, Fluo-8 calcium fluorescence; vehicle wells 0%, saturating PEA agonist 100%; activation, % at 3 µM; Q96RJ0; 0.99% of 360,000 active;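 active = activation above the mean activation of all test compounds in the run plus 3 SD, cut at about 38% in these data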
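Test system: RD-HGA16 (CHO) cells co-expressing Gα16 and hTAAR1 | Doses: Single dose, 3 µM | Schedule: 17-24 h seeding, 75 min 37 °C dye, 30 min RT | Evaluation: % activation from peak over basal fluorescence ratio, DMSO-to-PEA scaled | Technique: Kinetic Fluo-8 calcium fluorescence | Benchmarks: Low control DMSO, high control PEA (EC100)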
* hit, by the source's call. The list is not random: actives were taken first. Their share in the collection is about 4.5%.

How did COc1ccc(-c2cc(C(=O)NCC3CCCO3)c3ccccc3n2)cc1 (configuration not stated) do in these assays?
OX1R antag-1: -23; CHO parental Ca: -22; OX1R antag-2: 26; GPR7 antag: -17; TAAR1 antag: 11; TAAR1 agonist: 8

How did CC(=O)N(c1nc2ccccc2s1)N1C(=O)c2ccccc2C1=O do in these assays?
TAAR1 antag: -39; TAAR1 agonist: 1

How did COCCN1C(=O)/C(=C/c2ccc(N3CCCC3)cc2C)SC1=S do in these assays?
OX1R antag-1: 32; CHO parental Ca: 31*; OX1R antag-2: 12; GPR7 antag: 14; TAAR1 antag: 51*; TAAR1 agonist: 34

What do the screens show for `CC(C)C1=CC2C3C(=O)N(c4ccccc4)C(=O)C3C1C(=O)C2(C)O` (configuration not stated)?
TAAR1 antag: -3; TAAR1 agonist: 2

What do the screens show for `Cc1cc(N2CCN(C(=O)OC(C)(C)C)C[C@@H]2C)ccc1N1CCN(Cc2ccccc2)[C@@H](C)C1`?
TAAR1 antag: 14; TAAR1 agonist: -1

Results for CC(=O)Nc1ccc(-c2ccnc3c2CC(C)(C(=O)Nc2ccc4c(c2)OCO4)O3)cc1 (configuration not stated) ?
TAAR1 antag: -5; TAAR1 agonist: 5

How did Cc1cc(/C=C\c2ccc3cc(N(C)C)ccc3[n+]2C)c(C)n1-c1ccccc1 do in these assays?
OX1R antag-1: 51*; CHO parental Ca: 54*; OX1R antag-2: 80*

What do the screens show for `N#C/C(=C\c1ccncc1)c1nc2ccccc2[nH]1`?
GPR7 antag: -4; TAAR1 antag: 11; TAAR1 agonist: 14

What do the screens show for `Cc1ccc(C2(C)NC(=O)N(CC(=O)NCCN3C(=O)S/C(=C\c4cccnc4)C3=O)C2=O)cc1` (configuration not stated)?
TAAR1 antag: -3; TAAR1 agonist: 0

How did COc1ccc2c(c1)[nH]c1c(N3CCN(Cc4ccc5c(c4)OCO5)CC3)ncnc12 do in these assays?
OX1R antag-1: 15; CHO parental Ca: 11; OX1R antag-2: 49*; GPR7 antag: 4; TAAR1 antag: 30; TAAR1 agonist: 12

How did COC(=O)C1=C(C)NC2=C(C(=O)CCC2)C1c1ccc(-c2ccsc2C(=O)OC)o1 (configuration not stated) do in these assays?
OX1R antag-1: 8; CHO parental Ca: -3; OX1R antag-2: 12; GPR7 antag: 4; TAAR1 antag: 28; TAAR1 agonist: 45*

What do the screens show for `Nc1cccc(CP(=O)(c2ccccc2)c2ccccc2)c1`?
OX1R antag-1: -13; CHO parental Ca: -15; OX1R antag-2: 10; TAAR1 antag: -5; TAAR1 agonist: 8

What do the screens show for `Nn1cnnc1N/N=C/c1ccc(F)cc1`?
OX1R antag-1: -3; CHO parental Ca: -2; OX1R antag-2: 65*; GPR7 antag: -17; TAAR1 antag: -12; TAAR1 agonist: 5

Results for FC(F)(F)c1cccc(NC(=S)N2CCN(c3cccc(C(F)(F)F)c3)CC2)c1 ?
OX1R antag-1: -6; CHO parental Ca: 69*; OX1R antag-2: 16; GPR7 antag: -5; TAAR1 antag: 32; TAAR1 agonist: 5

Results for O=C(NNC(=O)c1cc2ccccc2oc1=O)c1ccccc1[N+](=O)[O-] ?
OX1R antag-1: -11; CHO parental Ca: -4; OX1R antag-2: 77*; GPR7 antag: -8; TAAR1 antag: -9; TAAR1 agonist: 2

Results for CCCC(=O)Nc1ccc(NC(=S)NC(=O)c2ccccc2[N+](=O)[O-])cc1 ?
OX1R antag-1: -31; CHO parental Ca: -4; OX1R antag-2: 10; GPR7 antag: 12; TAAR1 antag: 7; TAAR1 agonist: 0

How did CCOC(=O)Cc1csc(NC(=O)Nc2ccc(OC(F)(F)F)cc2)n1 do in these assays?
OX1R antag-1: -1; CHO parental Ca: 29*; OX1R antag-2: 25; GPR7 antag: 7; TAAR1 antag: -25; TAAR1 agonist: 9

Results for CN1CCN(c2ccc(NC(=O)c3ccc(Oc4ccccc4)cc3)cc2)CC1 ?
OX1R antag-1: -10; CHO parental Ca: -3; OX1R antag-2: 12; GPR7 antag: -3; TAAR1 antag: 5; TAAR1 agonist: 38*

What do the screens show for `COc1ccc(NC2=NCCCCC2)cc1`?
OX1R antag-1: -17; CHO parental Ca: 4; OX1R antag-2: 4; GPR7 antag: -3; TAAR1 antag: 7; TAAR1 agonist: 3

Screens (PubChem)
